Data set [1] concerns transgenic line of A. thaliana, modified with a synthetic dicamba monooxygenase from Stenotrophomonas maltophilia. In words: Dicamba tolerance trait test, dicamba-tolerant transgenic line. In kind it is in vivo, Arabidopsis thaliana. The conditions noted are these: sprayed at 500 μM, DMOc line. An outline of the steps: (§1)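 Wild-type plants or a homozygous dicamba-tolerant transgenic line (DMOc) were sprayed with test compound or the parent acid at 500 μM.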

Data set [2] relates to A. thaliana. In words: Herbicidal activity assay on soil-grown A. thaliana. The conditions noted are these: for pre-emergent inhibition: pre-emergence treatment; for pre-emergent inhibition / post-emergent inhibition: assessed on day 16; for post-emergent inhibition: treatments three and six days after germination. In kind it is in vivo, Arabidopsis thaliana. Summed up: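 Test compounds were applied to A. thaliana across 125 μM–2 mM, either pre-emergence or post-emergence.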

Data set [3] relates to Wild type A. thaliana (WT). In words: Dicamba tolerance trait test, wild type plants. In kind it is in vivo, Arabidopsis thaliana. The conditions noted are these: sprayed at 500 μM. An outline of the steps: as §1
Data set [4] is described as follows: HPLC determination of dicamba formation in water. In kind it is physicochemical. As to conditions: for % Dicamba: integration of dicamba as percentage of all peaks at 220 nm.

As to 6-O-dicamba-D-glucose [Compound 2], in data set [1], the “growth effect on dicamba-tolerant transgenic line” value is “no growth symptoms”. The “relative post-emergent herbicidal efficacy among conjugates” value in data set [2] (post-emergence, comparison between carbohydrate conjugates (Fig. 5)) is “most active”. For the same compound, in data set [3], the “growth effect on wild-type” value is “herbicidal”. Further, the “% Dicamba” value in data set [4] (1 day) amounted to 0.1%; in data set [4] (7 days) it was 0.1%; in data set [4] (28 days), 0.5%. The “relative stability to hydrolysis among glucose isomers 1–5” value in data set [4] (HPLC) is “most stable”.

On to `COc1c(Cl)ccc(Cl)c1C(=O)O` [Dicamba, 3,6-dichloro-2-methoxybenzoic acid], for which, in data set [1], the “growth effect on dicamba-tolerant transgenic line” value was “no growth symptoms”. For the same compound, the pre-emergent inhibition result is “weak” in data set [2] (125 μM) and “strong” in data set [2] (1 mM). The post-emergent inhibition entry in data set [2] (125 μM) was “moderate”; in data set [2] (500 μM), “strong”. Further, in data set [3], the “growth effect on wild-type” value is given as “herbicidal”.
